Data reported in ChEMBL document CHEMBL4396883, “Discovery of CDK5 Inhibitors through Structure-Guided Approach” (ACS Med Chem Lett, 2019).
Active and inactive are the calls of the source. No cut-off for these calls is given here.

Legend:
[1] = biological target: Cyclin-dependent kinase 5 (Homo sapiens) (UniProt Q00535); assay: Inhibition of CDK5 in human MV4-11 cells assessed as increase in p27KIP1 level at 5 to 10 uM measured after 24 hrs incubation by Western blot analysis; type: cell-based
In short: (§1)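 Cells treated for 24 h; lysates immunoblotted for pAkt (S473), pRB (S780), cyclin D1, p27KIP1, and cleaved caspase 3 and 7 (MOLM-13); at least two independent repeats.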

[2] = biological target: Cyclin-dependent kinase 5 (Homo sapiens) (UniProt Q00535); assay: Inhibition of CDK5 in human MOLM13 cells assessed as increase in p27KIP1 level at 5 to 10 uM measured after 24 hrs incubation by Western blot analysis; type: cell-based; in short: as §1
[3] = biological target: Cyclin-dependent kinase 5 (Homo sapiens) (UniProt Q00535); assay: Inhibition of CDK5 in human MV4-11 cells assessed as decrease in cyclin D1 level at 5 to 10 uM measured after 24 hrs incubation by Western blot analysis; type: cell-based; in short: as §1
[4] = biological target: Cyclin-dependent kinase 5 (Homo sapiens) (UniProt Q00535); assay: Inhibition of CDK5 in human MOLM13 cells assessed as decrease in cyclin D1 level at 5 to 10 uM measured after 24 hrs incubation by Western blot analysis; type: cell-based; in short: as §1
[5] = biological target: Cyclin-dependent kinase 5/CDK5 activator 1 (Homo sapiens, UniProt Q00535+Q15078); assay: Inhibition of recombinant full length N-terminal GST tagged human CDK5/p25 expressed in baculovirus infected sf9 cells using histone H1 as substrate at 10 uM measured after 60 mins in presence of ATP by ADP-Glo kinase assay relative to control
Cyclin-dependent kinase 5/CDK5 activator 1 (Homo sapiens, UniProt Q00535+Q15078), sequence (Q00535 whole entry): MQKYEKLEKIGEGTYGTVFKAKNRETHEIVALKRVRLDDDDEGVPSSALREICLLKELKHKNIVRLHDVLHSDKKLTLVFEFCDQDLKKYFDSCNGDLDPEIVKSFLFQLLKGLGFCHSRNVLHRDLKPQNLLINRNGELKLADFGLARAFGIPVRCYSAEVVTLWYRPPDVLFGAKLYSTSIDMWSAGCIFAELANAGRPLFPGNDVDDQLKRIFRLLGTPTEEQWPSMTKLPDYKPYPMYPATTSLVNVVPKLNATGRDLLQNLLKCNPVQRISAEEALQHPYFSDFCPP
Cyclin-dependent kinase 5/CDK5 activator 1 (Homo sapiens, UniProt Q00535+Q15078), sequence (Q15078 99-307 partner limits assumed): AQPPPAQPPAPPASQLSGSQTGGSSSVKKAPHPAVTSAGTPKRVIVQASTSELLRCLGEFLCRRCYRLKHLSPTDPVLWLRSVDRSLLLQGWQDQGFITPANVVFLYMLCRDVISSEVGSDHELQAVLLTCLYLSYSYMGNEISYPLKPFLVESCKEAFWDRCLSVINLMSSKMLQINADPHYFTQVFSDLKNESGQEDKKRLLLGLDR

[6] = biological target: CDK2/Cyclin A2 (Homo sapiens, UniProt P24941); assay: Inhibition of recombinant full length N-terminal GST tagged human CDK2/CyclinA expressed in baculovirus infected sf9 cells using histone H1 as substrate measured after 30 mins in presence of ATP by ADP-Glo kinase assay
In short: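 CDK2/cyclin A kinase inhibition; Ki values from the average of at least two experiments.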

[7] = biological target: Cyclin-dependent kinase 5/CDK5 activator 1 (Homo sapiens, UniProt Q00535); assay: Inhibition of recombinant full length N-terminal GST tagged human CDK5/p25 expressed in baculovirus infected sf9 cells using histone H1 as substrate measured after 60 mins in presence of ATP by ADP-Glo kinase assay; type: cell-based
Cyclin-dependent kinase 5/CDK5 activator 1 (Homo sapiens, UniProt Q00535), sequence (Q00535 whole entry): as the sequence (Q00535 whole entry) above
Cyclin-dependent kinase 5/CDK5 activator 1 (Homo sapiens, UniProt Q00535), sequence (Q15078 whole entry, further chain): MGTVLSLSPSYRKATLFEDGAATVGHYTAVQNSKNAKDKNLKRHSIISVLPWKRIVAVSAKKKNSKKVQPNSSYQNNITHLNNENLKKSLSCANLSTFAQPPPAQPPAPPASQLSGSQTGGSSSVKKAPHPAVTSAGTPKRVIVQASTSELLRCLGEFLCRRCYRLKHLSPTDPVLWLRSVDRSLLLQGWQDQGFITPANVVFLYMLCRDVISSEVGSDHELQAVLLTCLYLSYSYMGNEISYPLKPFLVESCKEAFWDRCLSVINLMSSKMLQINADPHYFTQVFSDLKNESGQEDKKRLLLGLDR

[8] = biological target: Cyclin-dependent kinase 1/cyclin B1 (Homo sapiens, UniProt P06493); assay: Inhibition of CDK1/CyclinB1 (unknown origin) using histone H1 (GGGPATPKKAKKL) as substrate incubated for 80 mins in presence of ATP by ADP-Glo kinase assay; type: protein-complex assay
Cyclin-dependent kinase 1/cyclin B1, sequence (P06493 whole entry, the tested form may be a part): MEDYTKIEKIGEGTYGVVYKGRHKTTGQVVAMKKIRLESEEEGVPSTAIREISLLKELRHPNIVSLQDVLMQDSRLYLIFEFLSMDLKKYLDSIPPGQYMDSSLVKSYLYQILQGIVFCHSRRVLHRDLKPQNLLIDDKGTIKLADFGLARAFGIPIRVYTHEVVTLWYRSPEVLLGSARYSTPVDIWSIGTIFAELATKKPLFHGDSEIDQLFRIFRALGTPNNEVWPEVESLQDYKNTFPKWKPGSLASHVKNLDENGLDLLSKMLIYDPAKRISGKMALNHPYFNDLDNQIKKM
Cyclin-dependent kinase 1/cyclin B1, sequence (P14635 whole entry, further chain, the tested form may be a part): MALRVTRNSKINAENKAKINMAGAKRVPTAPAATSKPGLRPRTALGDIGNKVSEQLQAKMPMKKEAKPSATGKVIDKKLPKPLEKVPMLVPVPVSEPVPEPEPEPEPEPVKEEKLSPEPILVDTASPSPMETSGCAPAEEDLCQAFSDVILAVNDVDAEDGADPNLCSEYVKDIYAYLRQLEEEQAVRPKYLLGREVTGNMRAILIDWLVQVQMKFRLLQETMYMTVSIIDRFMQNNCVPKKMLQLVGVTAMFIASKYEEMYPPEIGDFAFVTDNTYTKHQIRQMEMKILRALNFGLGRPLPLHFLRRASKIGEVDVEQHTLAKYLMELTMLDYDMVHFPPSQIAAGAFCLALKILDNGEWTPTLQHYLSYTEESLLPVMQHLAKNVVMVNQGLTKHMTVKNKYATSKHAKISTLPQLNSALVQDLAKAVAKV

[9] = biological target: CDK6/cyclin D3 (Homo sapiens, UniProt Q00534); assay: Inhibition of human recombinant N-terminal GST-tagged CDK6 (M1-A326 residues) and His6 tagged Cyclin D3 (M1-L292 residues) expressed in sf9 cells using histone H1 (GGGPATPKKAKKL) as substrate incubated for 60 mins in presence of ATP by ADP-Glo kinase assay
CDK6/cyclin D3, sequence (P30281 whole entry, the tested form may be a part): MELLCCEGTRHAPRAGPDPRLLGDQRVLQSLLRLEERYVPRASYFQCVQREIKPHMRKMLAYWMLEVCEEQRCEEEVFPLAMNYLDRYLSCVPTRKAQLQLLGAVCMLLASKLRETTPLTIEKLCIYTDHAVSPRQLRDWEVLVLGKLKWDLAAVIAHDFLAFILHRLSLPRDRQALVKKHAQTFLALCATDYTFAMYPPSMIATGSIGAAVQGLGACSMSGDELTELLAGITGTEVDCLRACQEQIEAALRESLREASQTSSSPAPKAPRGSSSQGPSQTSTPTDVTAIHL
CDK6/cyclin D3, sequence (Q00534 whole entry, the tested form may be a part): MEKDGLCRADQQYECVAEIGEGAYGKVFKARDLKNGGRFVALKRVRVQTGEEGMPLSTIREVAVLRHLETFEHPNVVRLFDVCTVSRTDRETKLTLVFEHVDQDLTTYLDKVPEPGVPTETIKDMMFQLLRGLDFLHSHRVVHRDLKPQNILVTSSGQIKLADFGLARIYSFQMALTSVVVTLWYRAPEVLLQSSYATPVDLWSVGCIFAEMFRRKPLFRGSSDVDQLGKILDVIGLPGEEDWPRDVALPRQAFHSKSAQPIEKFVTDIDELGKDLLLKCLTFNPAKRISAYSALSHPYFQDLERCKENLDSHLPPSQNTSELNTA

[10] = biological target: CDK9/cyclin T1 (Homo sapiens, UniProt P50750); assay: Inhibition of human recombinant full length N-terminal GST His6 fused CDK9 (M1 to F372 residues/ N-terminal His6 tagged Cyclin T1 (M1 to K726 residues) expressed in sf9 cells using RBER-IRStide as substrate incubated for 90 mins in presence of ATP by ADP-Glo kinase assay
CDK9/cyclin T1, sequence (O60563 whole entry, the tested form may be a part): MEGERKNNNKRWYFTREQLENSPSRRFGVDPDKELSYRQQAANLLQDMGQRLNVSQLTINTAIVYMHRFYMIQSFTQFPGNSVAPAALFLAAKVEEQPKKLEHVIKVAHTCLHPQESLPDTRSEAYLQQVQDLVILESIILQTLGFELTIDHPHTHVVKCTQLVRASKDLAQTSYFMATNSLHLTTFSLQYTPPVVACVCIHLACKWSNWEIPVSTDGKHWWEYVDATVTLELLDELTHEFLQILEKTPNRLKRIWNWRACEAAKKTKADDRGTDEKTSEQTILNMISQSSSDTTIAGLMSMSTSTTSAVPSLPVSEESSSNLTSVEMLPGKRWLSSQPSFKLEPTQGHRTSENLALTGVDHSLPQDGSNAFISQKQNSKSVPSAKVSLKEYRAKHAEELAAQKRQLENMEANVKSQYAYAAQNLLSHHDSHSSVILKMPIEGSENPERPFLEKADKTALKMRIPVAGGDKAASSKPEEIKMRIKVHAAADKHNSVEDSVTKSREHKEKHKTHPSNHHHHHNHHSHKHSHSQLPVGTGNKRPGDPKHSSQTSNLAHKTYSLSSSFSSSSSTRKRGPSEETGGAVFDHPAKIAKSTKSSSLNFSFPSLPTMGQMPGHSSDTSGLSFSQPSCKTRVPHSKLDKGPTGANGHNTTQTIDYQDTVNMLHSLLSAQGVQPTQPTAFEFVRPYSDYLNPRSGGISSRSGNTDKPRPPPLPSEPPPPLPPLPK
CDK9/cyclin T1, sequence (P50750 whole entry, the tested form may be a part): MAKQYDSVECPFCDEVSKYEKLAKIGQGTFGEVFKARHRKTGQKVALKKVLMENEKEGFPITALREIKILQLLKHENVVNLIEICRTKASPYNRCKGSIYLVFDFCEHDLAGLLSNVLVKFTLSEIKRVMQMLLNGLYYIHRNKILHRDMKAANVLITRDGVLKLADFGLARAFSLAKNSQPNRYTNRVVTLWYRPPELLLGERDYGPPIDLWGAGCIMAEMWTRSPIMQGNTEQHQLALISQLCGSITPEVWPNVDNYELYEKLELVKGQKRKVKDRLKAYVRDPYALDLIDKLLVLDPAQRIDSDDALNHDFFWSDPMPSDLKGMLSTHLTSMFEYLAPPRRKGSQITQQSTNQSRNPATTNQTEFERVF

[11] = tested on: MOLM-13; assay: Induction of apoptosis in human MOLM13 cells assessed as early apoptotic cells at 2.5 uM measured after 24 hrs by Annexin V-FITC/PI staining based flow cytometry (reference value: 3.38%); type: functional
[12] = tested on: MOLM-13; assay: Induction of apoptosis in human MOLM13 cells assessed as late apoptotic cells at 2.5 uM measured after 24 hrs by Annexin V-FITC/PI staining based flow cytometry (reference value: 1.94%); type: functional
[13] = tested on: MOLM-13; assay: Induction of apoptosis in human MOLM13 cells assessed as early apoptotic cells at 10 uM measured after 24 hrs by Annexin V-FITC/PI staining based flow cytometry (reference value: 3.38%); type: functional
[14] = tested on: MOLM-13; assay: Induction of apoptosis in human MOLM13 cells assessed as late apoptotic cells at 10 uM measured after 24 hrs by Annexin V-FITC/PI staining based flow cytometry (reference value: 1.94%); type: functional
[15] = biological target: Cyclin-dependent kinase 5 (Homo sapiens) (UniProt Q00535); assay: Inhibition of CDK5 in human MOLM13 cells assessed as increase in caspase3/7 activity at 2.5 to 10 uM measured after 24 hrs by caspase-3/7 glo assay; type: cell-based
In short: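 MOLM-13 cells treated 24 h; caspase-3/7 activity measured with […]; at least two independent experiments, values given as mean.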

[16] = biological target: Cyclin-dependent kinase 5 (Homo sapiens) (UniProt Q00535); assay: Inhibition of CDK5 in human MOLM13 cells assessed as decrease in phosphorylated RB protein level at 5 to 10 uM measured after 24 hrs incubation by Western blot analysis; type: cell-based; in short: as §1
[17] = biological target: Cyclin-dependent kinase 5 (Homo sapiens) (UniProt Q00535); assay: Inhibition of CDK5 in human MOLM13 cells assessed as decrease in phosphorylated Akt protein level at 5 to 10 uM measured after 24 hrs incubation by Western blot analysis; type: cell-based; in short: as §1
[18] = tested on: MV4-11; assay: Cell cycle arrest in human MV4-11 cells assessed as accumulation at G1 phase at 2.5 to 10 uM measured after 24 hrs by propidium iodide staining based flow cytometry analysis; type: functional
In short: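 MV4-11 cells treated 24 h at 2.5 and 10 μM; cell-cycle phase distribution (sub-G1, G1, S, G2/M) by flow cytometry; at least two independent experiments, numerical data as mean value.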

[19] = biological target: Cyclin-dependent kinase 5 (Homo sapiens) (UniProt Q00535); assay: Inhibition of CDK5 in human MV4-11 cells assessed as decrease in phosphorylated Akt protein level at 5 to 10 uM measured after 24 hrs incubation by Western blot analysis; type: cell-based; in short: as §1
[20] = biological target: Cyclin-dependent kinase 5 (Homo sapiens) (UniProt Q00535); assay: Inhibition of CDK5 in human MV4-11 cells assessed as decrease in phosphorylated RB protein level at 5 to 10 uM measured after 24 hrs incubation by Western blot analysis; type: cell-based; in short: as §1
[21] = biological target: Cyclin-dependent kinase 5 (Homo sapiens) (UniProt Q00535); assay: Inhibition of CDK5 in human MV4-11 cells assessed as decrease in FAK phosphorylation at S732 measured after 24 hrs by Western blot analysis; type: cell-based
In short: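 MV4-11 AML cells incubated 24 h with compound across a concentration series; cellular CDK5 activity followed by Western blot of FAK phosphorylation at Ser732.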

[22] = biological target: Cyclin-dependent kinase 5 (Homo sapiens) (UniProt Q00535); assay: Inhibition of CDK5 in human MOLM13 cells assessed as increase in cleaved caspase 7 level at 5 to 10 uM measured after 24 hrs by western blot analysis; type: cell-based; in short: as §1
[23] = biological target: Cyclin-dependent kinase 5 (Homo sapiens) (UniProt Q00535); assay: Inhibition of CDK5 in human MOLM13 cells assessed as decrease in p21CIP1 level at 5 to 10 uM measured after 24 hrs by western blot analysis; type: cell-based
[24] = biological target: Cyclin-dependent kinase 5 (Homo sapiens) (UniProt Q00535); assay: Inhibition of CDK5 in human MV4-11 cells assessed as FAK phosphorylation at S732 at 5 to 10 uM measured after 24 hrs by Western blot analysis
[25] = tested on: MOLM-13 (Homo sapiens); assay: Cell cycle arrest in human MOLM-13 cells assessed as accumulation at sub G1 phase at 10 uM measured after 24 hrs by propidium iodide staining based flow cytometry analysis

Cyclin-dependent kinase 5 (Homo sapiens), sequence (Q00535 whole entry, looked up): as the sequence (Q00535 whole entry) above

Row | Activity [1] | Activity [2] | inhibition [3] | inhibition [4] | inhibition [5] | Ki [6] | Ki [7] | Ki [8] | Ki [9] | Ki [10] | Activity [15] | inhibition [16] | inhibition [17] | inhibition [19] | inhibition [20] | Compound | Activity [11] | Activity [12] | Activity [13] | Activity [14] | Activity [18] | further results
1 | Active | Active | Active | Active | 98% | 270 nM | 160 nM | 2610 nM | 3010 nM | 1000 nM | Active | Active | Active | Active | Active | NS(=O)(=O)c1cccc(Nc2ncc3c(n2)CCCC3)c1 | 10.05% | 3.43% | 18.34% | 6.16% | Active | inhibition [21]: Dose-dependent effect; Activity [22]: Active; inhibition [23]: Active; inhibition [24]: inactive; Activity [25]: Active
2 | Active | Active | Active | Active | 87% | 3320 nM | 800 nM | 2360 nM | > 5000 nM | > 5000 nM | Active | Active | Active | Active | Active | Cc1cccc(Nc2ncc3c(n2)CCCC3)c1 | 8.31% | 2.68% | 30.11% | 7.92% | Active | inhibition [21]: Dose-dependent effect; Activity [22]: Active; inhibition [23]: Active; inhibition [24]: inactive; Activity [25]: Active
